Source: PubChem BioAssay
Rows were chosen to be rich in hits. Some 1.9% of all compounds tested hit in one or more screens of this group.
Tb MetRS inh = Trypanosoma brucei MetRS inhibition; inhibition, % at 11.9 µM; 0.4% of 360,000 active; purified T. brucei MetRS, ATP depletion, Kinase-Glo luminescence; AID 624268;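 active = inhibition above a per-plate cutoff of the control wells' mean inhibition plus 3 SD, cut at about 5.5% in these data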
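Measured by: Kinase-Glo luciferase luminescence reporting remaining unconsumed ATP. Material: purified T. brucei MetRS enzyme. Doses: 11.9 µM compound single dose, 0.9% DMSO. Medium: HEPES buffer containing pyrophosphatase, BSA, spermine, DTT. Times: 15 min preincubation, 2 h reaction, all 25 °C. Reagent: methionine, ATP and bulk E. coli tRNA.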
Rce1 inh = inhibitors of yeast Ras-converting enzyme. Q03530. yeast membranes, quenched prenylated peptide cleavage fluorescence. calls only. 0.27% of 290,000 active;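 active = fall in fluorescence gain of 50% or more versus controls, with final raw signal at or below 3038400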
Target sequence (Q03530 whole entry, looked up): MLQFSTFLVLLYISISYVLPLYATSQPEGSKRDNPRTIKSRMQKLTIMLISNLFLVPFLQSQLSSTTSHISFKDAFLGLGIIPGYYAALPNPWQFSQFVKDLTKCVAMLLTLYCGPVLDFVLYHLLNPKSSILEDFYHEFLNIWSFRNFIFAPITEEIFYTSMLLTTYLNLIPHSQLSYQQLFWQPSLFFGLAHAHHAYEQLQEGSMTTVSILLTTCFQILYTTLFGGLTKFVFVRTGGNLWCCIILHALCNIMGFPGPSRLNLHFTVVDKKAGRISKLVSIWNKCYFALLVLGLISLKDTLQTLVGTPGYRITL
NadD inh = NadD (S. aureus) enzyme inhibition. purified NadD enzyme, colorimetric absorbance read-out. 0.78% of 360,000 active. inhibition, % at 20 µM. AID 602399; in the data active = inhibition above about 26%
core dimer inh = HCV core protein dimerization inhibition; TR-FRET GST/Flag-core106 dimerization, 1536-well; inhibition, % at 5 µM; 0.33% of 300,000 active; AID 1899;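 active = inhibition above the mean of all tested compounds plus 3 SD, set per screening campaign, cut at about 45% in these data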
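Test system: GST/Flag-tagged HCV core106 proteins; Medium: KF-containing HEPES buffer, pH 7.45, DTT, CHAPS, BSA; Times: compound-protein-antibody incubation 4 h at 22.5 °C; Detection: TR-FRET 671 and 617 nm emission; Benchmarks: wells lacking GST-core106 and wells with excess unlabelled core106.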
Pemphigus Ab inh = blocks pemphigus antibody binding to human desmoglein-3; P32926; DSG3-coupled beads, scFv-anti-DSG3-GFP binding, flow cytometry; hits give low values; binding (percent of control), % at 10 µM; 0.48% of 310,000 active; AID 588358;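 active = binding more than 3 SD below its plate's average and above zero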;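 also: hits lower antibody fragment binding to DSG3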
Tb MetRS conf = confirmation of Trypanosoma brucei MetRS inhibitors; T. brucei MetRS enzyme, luminescence (ATP depletion); 93% of 1,400 active; inhibition, % at 11.9 µM; shares compounds with Tb MetRS inh; AID 624412; in the data active = inhibition above about 7%
Jurkat tox = kills Jurkat cells in T. brucei MetRS counterscreen. shares compounds with Tb MetRS inh. 12% of 1,400 active. AID 624413. Jurkat cells viability, ATP luminescence. inhibition, % at 8.3 µM; in the data active = inhibition above about 15%
TbMetRS FP orth = inhibits T. brucei methionyl tRNA synthetase in orthogonal FP test. shares compounds with Tb MetRS inh. purified T. brucei MetRS, fluorescence polarization. inhibition, % at 11.9 µM. 44% of 1,400 active; in the data active = inhibition above about 17%
Numbers stand for hits; 0 = inactive; - = no result shown.

SMILES	Tb MetRS inh	Rce1 inh	NadD inh	core dimer inh	Pemphigus Ab inh	Tb MetRS conf	Jurkat tox	TbMetRS FP orth
C[C@@]12C(=O)Nc3ccc(Br)cc3C(=O)N1[C@H]1c3cc(Br)ccc3OC[C@@H]1[C@@H]2c1ccccc1	0	-	0	0	0	-	-	-
FC(F)Oc1ccc(NC(=S)NCc2nc3ccccc3[nH]2)cc1	55	0	0	0	0	65	0	40
CC(C)(C)C(=O)CSc1nc2ncc(Br)cc2[nH]1	7.5	0	0	0	-	18	0	0
Cc1cc(Br)ccc1OCCCCNCCO	6.1	0	0	0	0	11	0	0
O=C(C(=O)N1CCN(c2ccccc2F)CC1)c1c[nH]c2ccccc12	7.3	0	0	0	-	11	0	0
Cc1c(NS(=O)(=O)c2cccc(C(=O)NCc3cccc(Cl)c3)c2)c(=O)n(-c2ccccc2)n1C	17.8	-	0	-	0	42.6	0	27.3
Cc1ccc(NS(=O)(=O)c2c(C)[nH]c(C)c2C(=O)N2CCCCC2)cc1Cl	21.9	0	0	0	-	32.1	0	0
CCOC(=O)c1nnn2c1nc(N1CCCCC1)c1ccccc12	0	0	0	0	-	-	-	-
O=C(CCNC(=O)c1ccc(Br)cc1)OCc1ccccc1Cl	7.0	0	0	0	0	34	0	19
Cc1[nH]c2ccccc2c1C(=O)C(=O)N1CCN(C)CC1	0	0	0	0	0	-	-	-
COc1ccccc1N1CCN(C(=O)C(=O)c2c[nH]c3ccccc23)CC1	9.3	0	0	0	0	27	0	0
Cc1cc(Cl)ccc1OCc1nnc2n1CCCCC2	9.4	0	0	0	0	20.2	0	0
COc1cc2c(cc1OC)C(c1cccc(Br)c1)CC(=O)N2 (configuration not stated)	0	0	0	-	0	-	-	-
COc1ccc2c(c1)c(C(=O)N/N=C/c1ccc(Cl)cc1)c(C)n2C	0	0	0	0	-	-	-	-
COc1ccc(OC)c(C2C(C#N)=C(N)Oc3cc(C)[nH]c(=O)c32)c1 (configuration not stated)	13.2	0	0	0	0	0	0	0
Cc1ccc(C2/C(=C(/O)c3ccc(OC(C)C)cc3)C(=O)C(=O)N2CCN2CCOCC2)cc1 (configuration not stated)	0	0	0	0	-	-	-	-
COC(=O)CN1C(=S)N(c2ccc(Cl)cc2)C(=O)C1CC(=O)Nc1ccc(F)cc1 (configuration not stated)	0	0	0	0	-	-	-	-
CCCc1cc(=O)oc2cc(OCC(=O)NCCc3ccc(S(N)(=O)=O)cc3)ccc12	0	0	0	0	0	-	-	-
Cn1c(CSc2nc3ccc(Br)cc3[nH]2)nc2ccccc21	12	0	0	0	0	18	0	0
CCN1C(=O)C(CC(=O)Nc2ccc(OC)cc2)N(CCc2ccccc2)C1=S (configuration not stated)	43.3	0	0	0	0	40.2	0	25.4
CCOc1ccccc1OCCC(=O)Nc1ccc(F)c(Cl)c1	0	0	0	0	0	-	-	-
Cn1c(=O)[nH]c(=O)c2c1nc(Br)n2CC(O)COc1ccc(Cl)cc1 (configuration not stated)	0	0	0	0	0	-	-	-
O=c1[nH]c(Nc2ccccc2)cc2ccccc12	8.1	0	0	0	0	0	0	0
COc1ccc(NC(=O)CSc2nc3ccccc3nc2N2CCCCC2)cc1	0	0	0	0	0	-	-	-
CCC(C)[C@H](NC(=O)N1CCn2c1nc1ccccc12)C(=O)NCC1CCCO1 (some centres not stated)	0	0	0	0	0	-	-	-
SMILES	Tb MetRS inh	Rce1 inh	NadD inh	core dimer inh	Pemphigus Ab inh	Tb MetRS conf	Jurkat tox	TbMetRS FP orth
O=C(CSc1nc2ccc(Cl)cc2[nH]1)NC1CCCC1	14.2	0	0	0	0	33.1	0	0
Nc1nc(Cl)cc(=O)n1Cc1ccc(Cl)cc1	9.4	0	0	0	0	18	0	0
CC(C)Oc1ccc(-c2cc(C(=O)NCCN3CCOCC3)c3ccccc3n2)cc1	0	0	0	0	0	-	-	-
O=C(Cn1c(CN2CCCCC2)nc2ccccc2c1=O)Nc1ccccc1	0	0	0	0	0	-	-	-
O=C(c1ccncc1)c1ccc(N2CCN(C3CC(=O)N(Cc4cccs4)C3=O)CC2)cc1 (configuration not stated)	6.6	0	0	0	0	14.2	0	0
O=C(O)c1ccccc1NC(=S)NC(=O)c1sc2ccccc2c1Cl	0	0	0	0	0	-	-	-
COCCCn1c(C)c(C(C)=O)cc(NC(=O)c2ccccc2)c1=O	0	0	0	0	0	-	-	-
